According to ChEMBL document CHEMBL4118213, “Drug efficacy of novel 3-O-methoxy-4-halo disubstituted 5,7-dimethoxy chromans; evaluated via DNA gyrase inhibition, bacterial cell wall lesion and antibacterial prospective” (Bioorg Med Chem, 2018):
Values after ≈ are worked out from the molar mass of the structure shown. Active and inactive are the calls of the source. No cut-off for these calls is given here.

Tests used:
Erythrocyte [1] = test: Hemolytic activity in human RBC assessed as mean absorbance (reference value: 0.1868 +/- 0.033); format: ADME, cell-based
Procedure, shortened: (§1)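 Human red blood cell membrane stabilization tested at various concentrations (n = 4) in 96-well format, with distilled water taken as 100% hemolysis. Absorbance read-out; IC50 taken from the percentage inhibition versus concentration curve.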

Klebsiella pneumoniae = test: Antibacterial activity against Klebsiella pneumoniae MTCC 530; format: functional
Procedure, shortened: (§2)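 MIC determined against six bacterial strains over a range of concentrations, with 1% DMSO as the untreated control and novobiocin as the standard. Values are averages of n = 5.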

Erythrocyte [2] = test: Hemolytic activity in human RBC assessed as membrane mortification by absorbance method; format: ADME, cell-based; procedure, shortened: as §1
Pseudomonas aeruginosa = test: Antibacterial activity against Pseudomonas aeruginosa MTCC 424; format: functional; procedure, shortened: as §2
[3] = target: DNA gyrase (Staphylococcus aureus) (UniProt P0A0K8+P20831); test: Inhibition of Staphylococcus aureus DNA gyrase assessed as reduction in relaxation of pBR322 DNA at 1.5 ug by […] analysis relative to control; format: protein-complex assay
Chain of DNA gyrase (Staphylococcus aureus) (P0A0K8 2-644 limits assumed): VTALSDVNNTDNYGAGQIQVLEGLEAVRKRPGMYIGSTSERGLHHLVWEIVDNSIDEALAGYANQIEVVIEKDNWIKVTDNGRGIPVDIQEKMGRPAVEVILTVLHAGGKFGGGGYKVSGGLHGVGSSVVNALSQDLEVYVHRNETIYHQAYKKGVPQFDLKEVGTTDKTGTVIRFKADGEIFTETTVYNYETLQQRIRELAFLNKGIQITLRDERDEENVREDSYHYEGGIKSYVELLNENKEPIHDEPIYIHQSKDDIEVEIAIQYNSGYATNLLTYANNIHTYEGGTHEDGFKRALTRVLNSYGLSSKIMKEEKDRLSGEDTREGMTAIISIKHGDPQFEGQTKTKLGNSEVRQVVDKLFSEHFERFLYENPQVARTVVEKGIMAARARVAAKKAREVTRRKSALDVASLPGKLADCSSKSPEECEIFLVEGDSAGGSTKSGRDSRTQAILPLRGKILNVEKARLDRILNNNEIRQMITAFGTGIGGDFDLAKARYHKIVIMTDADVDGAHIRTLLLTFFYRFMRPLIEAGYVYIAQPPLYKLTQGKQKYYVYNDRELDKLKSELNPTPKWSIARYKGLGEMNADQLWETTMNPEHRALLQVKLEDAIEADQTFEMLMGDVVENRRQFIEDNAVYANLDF
Chain of DNA gyrase (Staphylococcus aureus) (P20831 whole entry partner): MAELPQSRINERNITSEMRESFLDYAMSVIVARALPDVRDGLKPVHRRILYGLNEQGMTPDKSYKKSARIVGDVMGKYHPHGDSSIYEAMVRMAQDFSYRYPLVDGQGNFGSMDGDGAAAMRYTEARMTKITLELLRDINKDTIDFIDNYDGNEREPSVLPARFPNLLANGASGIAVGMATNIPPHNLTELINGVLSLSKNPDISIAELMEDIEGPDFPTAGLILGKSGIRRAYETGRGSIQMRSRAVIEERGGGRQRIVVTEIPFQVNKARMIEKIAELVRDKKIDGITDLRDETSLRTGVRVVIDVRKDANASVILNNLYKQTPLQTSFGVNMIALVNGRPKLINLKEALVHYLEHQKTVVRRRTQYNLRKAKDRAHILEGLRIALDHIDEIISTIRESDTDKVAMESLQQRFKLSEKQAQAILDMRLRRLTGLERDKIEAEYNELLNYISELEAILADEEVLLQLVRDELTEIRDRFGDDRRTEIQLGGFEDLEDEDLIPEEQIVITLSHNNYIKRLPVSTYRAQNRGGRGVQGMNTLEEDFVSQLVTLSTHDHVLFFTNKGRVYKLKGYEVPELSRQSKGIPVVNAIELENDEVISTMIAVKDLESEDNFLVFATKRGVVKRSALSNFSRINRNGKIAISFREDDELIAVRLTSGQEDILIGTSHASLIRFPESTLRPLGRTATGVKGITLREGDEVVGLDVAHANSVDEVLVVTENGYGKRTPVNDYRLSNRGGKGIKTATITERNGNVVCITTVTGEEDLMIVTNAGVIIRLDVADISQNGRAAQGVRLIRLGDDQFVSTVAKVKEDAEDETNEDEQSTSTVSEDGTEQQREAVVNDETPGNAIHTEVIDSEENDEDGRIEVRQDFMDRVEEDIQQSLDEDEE
Procedure, shortened: (§3)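 pBR322 DNA incubated with S. aureus DNA gyrase with or without compound (1.5 µg) and novobiocin as positive control. Products resolved by gel electrophoresis. IC50 from the dose–response curve; mean of duplicate or triplicate measurements.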

[4] = system: Corynebacterium diphtheriae; test: Antibacterial activity against Corynebacterium diphtheriae MTCC 116 assessed as cell wall degradation by measuring dead cells measured every 30 mins up to 180 mins by microscopic method; format: functional, organism-based
Procedure, shortened: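 C. diphtheriae was grown overnight in Loeffler medium and examined after treatment. Dead cells/cell debris were estimated every 30 min until whole-culture death. Total and dead cell stains were applied for 1 h in the dark at room temperature, then fluorescence was read at Ex 490/Em 525 and Ex 536/Em 617 nm, in triplicate.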

Escherichia coli = test: Antibacterial activity against Escherichia coli MTCC 443; format: functional; procedure, shortened: as §2
DNA gyrase = DNA gyrase (Staphylococcus aureus, UniProt P0A0K8+P20831); test: Inhibition of Staphylococcus aureus DNA gyrase assessed as reduction in relaxation of pBR322 DNA by […] analysis; format: protein-complex assay; procedure, shortened: as §3
Chain of DNA gyrase (P0A0K8 whole entry): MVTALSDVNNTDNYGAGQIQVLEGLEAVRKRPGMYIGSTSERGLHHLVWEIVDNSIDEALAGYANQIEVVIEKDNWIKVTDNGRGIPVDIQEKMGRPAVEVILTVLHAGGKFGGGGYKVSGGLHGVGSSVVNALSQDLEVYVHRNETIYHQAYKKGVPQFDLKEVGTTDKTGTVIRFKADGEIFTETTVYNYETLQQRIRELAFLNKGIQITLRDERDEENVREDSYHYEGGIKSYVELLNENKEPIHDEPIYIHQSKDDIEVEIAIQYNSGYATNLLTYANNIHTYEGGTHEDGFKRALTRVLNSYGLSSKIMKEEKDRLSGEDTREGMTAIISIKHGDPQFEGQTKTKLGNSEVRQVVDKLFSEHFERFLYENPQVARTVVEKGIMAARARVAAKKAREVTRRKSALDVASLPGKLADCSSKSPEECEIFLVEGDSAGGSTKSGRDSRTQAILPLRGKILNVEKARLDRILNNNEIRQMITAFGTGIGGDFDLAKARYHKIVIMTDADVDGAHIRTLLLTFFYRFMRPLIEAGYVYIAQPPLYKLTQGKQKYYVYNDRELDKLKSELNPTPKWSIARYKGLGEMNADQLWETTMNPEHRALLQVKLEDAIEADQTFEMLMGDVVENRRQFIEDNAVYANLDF
Chain of DNA gyrase (P20831 whole entry): as the sequence (P20831 whole entry partner) above

[5] = system: Corynebacterium diphtheriae; test: Antibacterial activity against Corynebacterium diphtheriae MTCC 116; format: functional; procedure, shortened: as §2
Erythrocyte [6] = test: Hemolytic activity in human RBC assessed as membrane mortification by measuring […] stabilization by absorbance method relative to control; format: ADME, cell-based; parameters: concentration or dose not given beside the values; procedure, shortened: as §1
Staphylococcus aureus = test: Antibacterial activity against Staphylococcus aureus MTCC 96; format: functional; procedure, shortened: as §2
Streptococcus pyogenes = test: Antibacterial activity against Streptococcus pyogenes MTCC 442; format: functional; procedure, shortened: as §2
[7] = Cytotoxicity against human MCF7 cells assessed as cell viability after 4 hrs by MTT assay relative to control; format: cell-based; parameters: concentration or dose not given beside the values; conditions: read-out: Activity
Procedure, shortened: (§4)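 MTT assay on MCF-7 and MCF-10 cells (n = 4), with DMSO as control and doxorubicin as standard. Viability was read at several times after treatment and calculated as mean OD/control OD × 100%.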

[8] = Cytotoxicity against human MCF7 cells assessed as cell viability after 6 hrs by MTT assay relative to control; format: cell-based; parameters: concentration or dose not given beside the values; conditions: read-out: Activity; procedure, shortened: as §4
MCF7 = test: Cytotoxicity against human MCF7 cells after 8 hrs by MTT assay; format: cell-based; conditions: for Activity: human, mcf7, 8 h; procedure, shortened: as §4
MCF10 = test: Cytotoxicity against human MCF10 cells after 8 hrs by MTT assay; format: cell-based; conditions: mcf10, 8 h; procedure, shortened: as §4

| SMILES | Activity (Erythrocyte [1]) | MIC (Klebsiella pneumoniae) [µg/mL] | IC50 (Erythrocyte [2]) [µg/mL] | MIC (Pseudomonas aeruginosa) [µg/mL] | inhibition [3] [%] | Activity [4] | MIC (Escherichia coli) [µg/mL] | IC50 (DNA gyrase) [nM] | MIC [5] [µg/mL] | Activity (Erythrocyte [6]) [%] | MIC (Staphylococcus aureus) [µg/mL] | MIC (Streptococcus pyogenes) [µg/mL] | viability at 4 h [7] [%] | viability at 6 h [8] [%] | Activity (MCF7) | Activity (MCF10) | IC50 (MCF7; Homo sapiens, MCF7, 8 h) [nM] |
| --- | --- | --- | --- | --- | --- | --- | --- | --- | --- | --- | --- | --- | --- | --- | --- | --- | --- |
| COc1c(Br)c(OC)c(C(C)=O)c2c1C=CC(C)(C)O2 | 0.3634 | 1.99 (≈ 5.83 µM) | 0.124 (≈ 0.364 µM) | 3.12 (≈ 9.14 µM) | 78 to 94 | Active | 2.13 (≈ 6.24 µM) | 1.86 to 24 | 1.08 (≈ 3.17 µM) | 86.16 | 0.99 (≈ 2.9 µM) | 2.04 (≈ 5.98 µM) | – | – | – | – | – |
| COc1ccc2c(c1)c(CC(=O)O)c(C)n2C(=O)c1ccc(Cl)cc1 [INDOMETHACIN] | 0.3834 | – | 0.086 (≈ 0.24 µM) | – | – | – | – | – | – | 85.64 | – | – | – | – | – | – | – |
| CO[C@@H]1[C@@H](OC(N)=O)[C@@H](O)[C@H](Oc2ccc3c(O)c(NC(=O)c4ccc(O)c(CC=C(C)C)c4)c(=O)oc3c2C)OC1(C)C [NOVOBIOCIN] | – | 0.5 to 0.75 (≈ 0.816 to 1.22 µM) | – | 1.75 to 100 (≈ 2.86 to 163 µM) | – | – | 4.94 to 5 (≈ 8.06 to 8.16 µM) | – | 1.32 (≈ 2.15 µM) | – | 0.78 to 0.92 (≈ 1.27 to 1.5 µM) | 3.24 (≈ 5.29 µM) | – | – | – | – | – |
| COc1cc2c(c(O)c1C(C)=O)C(=O)CC(C)(C)O2 | 0.3841 | 2.24 (≈ 8.48 µM) | 1.24 (≈ 4.69 µM) | 1.67 (≈ 6.32 µM) | 78 to 94 | Active | 0.99 (≈ 3.75 µM) | 1.86 to 24 | 1.02 (≈ 3.86 µM) | 80.65 | 1 (≈ 3.78 µM) | 3.12 (≈ 11.8 µM) | – | – | – | – | – |
| COc1cc(OC)c2c(c1C(C)=O)OC(C)(C)[C@@H](O)[C@H]2O | 0.4046 | 0.92 (≈ 3.1 µM) | 0.0094 (≈ 0.0317 µM) | 1.01 (≈ 3.41 µM) | 78 to 94 | Active | 0.84 (≈ 2.83 µM) | 1.86 to 24 | 0.9 (≈ 3.04 µM) | 88.52 | 0.64 (≈ 2.16 µM) | 1.02 (≈ 3.44 µM) | – | – | – | – | – |
| COc1cc(OC)c2c(c1C(C)=O)OC(C)(C)C(O)C2Br (configuration not stated) | – | – | – | – | 78 to 94 | – | – | 1.86 to 24 | – | – | – | – | – | – | – | – | – |
| COc1cc2c(c(OC)c1C(C)=O)[C@H](O)[C@H](O)C(C)(C)O2 | 0.3611 | 3.88 (≈ 13.1 µM) | 1 (≈ 3.38 µM) | 3.01 (≈ 10.2 µM) | 78 to 94 | Active | 4.1 (≈ 13.8 µM) | 1.86 to 24 | 1.28 (≈ 4.32 µM) | 80.88 | 1.54 (≈ 5.2 µM) | 5.02 (≈ 16.9 µM) | – | – | – | – | – |
| CO[C@@H]1[C@@H](OC(=O)c2ccc(C)[nH]2)[C@@H](O)[C@H](Oc2ccc3c(O)c(NC(=O)c4ccc(O)c(CC=C(C)C)c4)c(=O)oc3c2Cl)OC1(C)C | – | – | – | – | 86 | – | – | – | – | – | – | – | – | – | – | – | – |
| COc1cc(OC)c2c(c1C(C)=O)OC(C)(C)[C@H](O)[C@@H]2O | 0.3888 | 2.18 (≈ 7.36 µM) | 0.88 (≈ 2.97 µM) | 4.52 (≈ 15.3 µM) | 78 to 94 | Active | 2.24 (≈ 7.56 µM) | 10 | 0.99 (≈ 3.34 µM) | 85.31 | 0.92 (≈ 3.1 µM) | 2.85 (≈ 9.62 µM) | 20 | 16 | Dose-dependent effect | Non-Toxic | – |
| COc1cc(O)c2c(c1C(C)=O)OC(C)(C)C=C2 | 0.4624 | 0.9 (≈ 3.62 µM) | 0.0182 (≈ 0.0733 µM) | 1.02 (≈ 4.11 µM) | 78 to 94 | Active | 0.88 (≈ 3.54 µM) | 7.5 | 0.82 (≈ 3.3 µM) | 90.45 | 0.1 (≈ 0.403 µM) | 1 (≈ 4.03 µM) | 20 | 16 | Dose-dependent effect | Non-Toxic | – |
| COc1cc(O)c2c(c1C(C)=O)OC(C)(C)C(OC)C2Cl (configuration not stated) | 0.4242 | 0.72 (≈ 2.29 µM) | 0.0102 (≈ 0.0324 µM) | 0.87 (≈ 2.76 µM) | 90 | Active | 0.68 (≈ 2.16 µM) | 3.5 | 0.68 (≈ 2.16 µM) | 93.25 | 0.08 (≈ 0.254 µM) | 0.87 (≈ 2.76 µM) | 20 | 16 | Dose-dependent effect | Non-Toxic | – |
| COc1cc(OC)c2c(c1C(C)=O)OC(C)(C)C(OC)C2Cl (configuration not stated) | 0.3659 | 0.96 (≈ 2.92 µM) | 0.222 (≈ 0.676 µM) | 1.02 (≈ 3.1 µM) | 78 to 94 | Active | 1 (≈ 3.04 µM) | 1.86 to 24 | 0.21 (≈ 0.639 µM) | 86.37 | 0.18 (≈ 0.547 µM) | 1.07 (≈ 3.25 µM) | – | – | – | – | – |
| COc1cc(OS(=O)(=O)C(F)(F)F)c2c(c1C(C)=O)OC(C)(C)C=C2 | 0.4852 | 0.64 (≈ 1.68 µM) | 0.0012 (≈ 0.00316 µM) | 0.84 (≈ 2.21 µM) | 94 | Active | 0.64 (≈ 1.68 µM) | 2.5 | 0.04 (≈ 0.105 µM) | 98.84 | 0.02 (≈ 0.0526 µM) | 0.83 (≈ 2.18 µM) | 20 | 16 | – | Non-Toxic | 10 |
| COc1cc(OC)c2c(c1C(C)=O)OC(C)(C)C(OC)C2F (configuration not stated) | 0.3947 | 0.76 (≈ 2.43 µM) | 0.0922 (≈ 0.295 µM) | 0.94 (≈ 3.01 µM) | 78 to 94 | Active | 0.92 (≈ 2.95 µM) | 9.5 | 0.92 (≈ 2.95 µM) | 85.15 | 0.16 (≈ 0.512 µM) | 0.94 (≈ 3.01 µM) | 20 | 16 | Dose-dependent effect | Non-Toxic | – |
